From PubChem
IMP-1 inhibitor = IMP-1 metallo-beta-lactamase inhibitors, primary screen, biochemical, epi-absorbance readout, Pseudomonas aeruginosa enzyme | inhibition, % at 5.6 µM | metallo-beta-lactamase IMP-1 (Pseudomonas aeruginosa) | purified IMP-1, nitrocefin hydrolysis, epi-absorbance fluorescence | 290,000 compounds, 0.45% hits | AID 1556, 2009;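 active means inhibition above the mean plus 3 SD of all compounds in the same screening run, cut at about 4.5% in these data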
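System: Purified IMP-1 | Read-out basis: Percent enzyme inhibition | Controls: IMP-1 with DMSO as 0%, enzyme-free DMSO as 100% | Replicates: One well per compound | Doses: 5.6 µM nominal single concentration | Detection: Epi-absorbance fluorescence, 480 nm excitation, 530 nm emission | Incubation: 25 °C, 15 min preincubation, 25 min reaction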
UBC9 SUMO inh = inhibitors of in vitro SUMOylation cascade, primary screen, biochemical, HTRF, uHTS; HTRF SUMOylation assay, SAE1/SAE2 + UBC9; AID 2006, 2009; 290,000 compounds, 0.36% hits; inhibition, % at 35 µM; in the data active means inhibition above about 50%, passing the limit was not always enough; inconclusive means no clear call, values can overlap the other calls
Target sequence (P63279 whole entry, looked up): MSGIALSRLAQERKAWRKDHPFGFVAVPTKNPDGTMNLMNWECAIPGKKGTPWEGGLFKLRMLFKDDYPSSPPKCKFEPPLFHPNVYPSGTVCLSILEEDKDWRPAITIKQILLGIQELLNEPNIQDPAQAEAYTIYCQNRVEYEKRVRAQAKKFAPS
VIM-2 inh = VIM-2 metallo-beta-lactamase inhibitors, primary screen, biochemical, epi-absorbance readout, Pseudomonas aeruginosa enzyme. purified VIM-2, nitrocefin hydrolysis, epi-absorbance fluorescence. inhibition, % at 5.6 µM. 290,000 compounds, 0.89% hits. AID 1527, 2009;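 active means inhibition above the mean of all tested compounds plus 3 SD, cutoff set per screening run, cut at about 7.5% in these data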;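 further: red hydrolysis product quenches plate fluorescence so inhibitors raise well fluorescence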
HCV NS3 hel inh = inhibitors of HCV NS3 helicase, primary screen, biochemical, Cy5 molecular beacon fluorescence | Hepatitis C virus NS3 helicase | NS3 helicase DNA unwinding | inhibition, % at 10.9 µM | 290,000 compounds, 0.56% hits | AID 1800, 2009;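 active means inhibition above the mean of all tested compounds plus 3 SD, set per campaign, cut at about 35% in these data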
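Measured by: Cy5 fluorescence, 0 and 60 min reads / Assay system: NS3 helicase fragment of HCV / Control set: low DMSO, high thioflavine S at 110 µM / Times: 1 h reaction at 25 °C, ATP-initiated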
HCV core dimer = inhibitors of HCV core protein dimerization, primary screen, biochemical, TR-FRET, high-throughput | 300,000 compounds, 0.33% hits | AID 1899, 2009 | inhibition, % at 5 µM | TR-FRET GST/Flag-core106 dimerization, 1536-well;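 active means inhibition above the mean of all tested compounds plus 3 SD, set per screening campaign, cut at about 45% in these data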
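Test system: GST/Flag-tagged HCV core106 proteins; Medium: KF-containing HEPES buffer, pH 7.45, DTT, CHAPS, BSA; Times: compound-protein-antibody incubation 4 h at 22.5 °C; Detection: TR-FRET 671 and 617 nm emission; Benchmarks: wells lacking GST-core106 and wells with excess unlabelled core106.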
PHOSPHO1 block = PubChem AID 1565; recombinant PHOSPHO1, absorbance phosphatase assay; 290,000 compounds, 1.1% hits; Phosphoethanolamine/phosphocholine phosphatase (Homo sapiens), Q8TCT1; inhibition, % at 13.3 µM; in the data active means inhibition above about 60%
Target sequence (Q8TCT1 whole entry, looked up): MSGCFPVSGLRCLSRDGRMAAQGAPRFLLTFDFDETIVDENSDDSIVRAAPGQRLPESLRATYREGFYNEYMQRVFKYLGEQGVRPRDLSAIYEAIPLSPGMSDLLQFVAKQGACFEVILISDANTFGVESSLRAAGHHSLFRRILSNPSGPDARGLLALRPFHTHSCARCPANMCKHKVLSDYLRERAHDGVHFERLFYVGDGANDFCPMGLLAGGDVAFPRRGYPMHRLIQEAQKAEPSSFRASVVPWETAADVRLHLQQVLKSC
Hits are given with their value; n = inactive; u = inconclusive; x = no result given. Most compounds without a hit are left out; they make up all but 3.1% or so of the library.

SMILES | IMP-1 inhibitor | UBC9 SUMO inh | VIM-2 inh | HCV NS3 hel inh | HCV core dimer | PHOSPHO1 block
Cc1ccc(-c2csc(N)n2)s1 | n | n | n | n | n | 71
COc1cc(/C=N/NC(=O)c2cn(-c3cccc(C)n3)cn2)ccc1O | n | n | n | n | n | n
COc1ccccc1NC(=O)C(C)OC(=O)/C(=C/c1ccccc1)NC(C)=O (stereo unspecified) | x | x | x | x | n | x
Cc1ccc(C)c(N(CC(=O)NC(C)C)C(=O)CCC(=O)Nc2ccccn2)c1 | n | n | n | n | n | n
CC(=O)c1cccc(NS(=O)(=O)c2c(C(=O)N3CCOCC3)c(C)n(C)c2C)c1 | n | n | n | n | n | n
NS(=O)(=O)c1ccc(NC(=S)NNC(=O)c2ccc(Br)o2)cc1 | 5.2 | n | n | n | n | n
Cn1c(N)c(C#N)c2c(c1=S)COC(C)(C)C2 | n | n | n | n | n | 64
O=c1oc2c(CN3CCOCC3)c(O)c(Cl)cc2c2c1CCCC2 | 5.3 | n | n | n | n | n
O=c1[nH]n2c(=O)c3c([nH]c2c1N=Nc1cccc(Cl)c1)CCC3 | n | n | n | n | n | n
Cn1c(-c2ccc3c(c2)OCO3)c(C(=O)O)c(=O)c2ccccc21 | n | n | 11 | n | n | n
O=C(CNc1ccccc1)Nc1cccc2ccccc12 | n | n | n | n | n | n
COCC(N)(c1ccccc1)c1nc2ccccc2n1C (stereo unspecified) | n | n | 9.0 | n | n | n
CNC(C)C#Cc1ccc2oc3cccc(OC)c3c(=O)c2c1 (stereo unspecified) | n | n | 8.3 | n | n | n
Cc1ccc(S(=O)(=O)NNc2ccccc2)c(C)c1 | n | n | n | n | n | 76
CCCOc1ccc(N)cc1N | n | n | n | n | n | 64.7
COC(=O)c1c(C(=O)OC)c(-c2ccc(Cl)c(Cl)c2)n2c1CCC2 | n | n | n | n | n | n
O=C(O)C1CCN(C(=O)c2ccccc2N2C(=O)[C@@H]3Cc4c([nH]c5ccccc45)C(c4cccc(Cl)c4)N3C2=O)CC1 (stereo partly specified) | n | n | n | n | n | n
Cc1cc(NC(=O)C(=O)NCCN2CCN(S(C)(=O)=O)CC2)ccc1Br | n | n | n | n | n | n
Cc1ccc(C(C[N+](=O)[O-])c2c(C)[nH]n(-c3ccccc3)c2=O)cc1 (stereo unspecified) | n | 71.2 | n | n | n | n
O=S(=O)(NC(=NCCc1ccc(Cl)cc1)c1ccccc1Cl)c1cccs1 | n | n | n | n | n | n
O=C(O)c1cc2cccc(S(=O)(=O)N3CCOCC3)c2cc1O | n | 52 | n | n | n | n
Cc1c(O)c(CN2CCCC2)cc2c3c(c(=O)oc12)CCC3 | n | n | 9.6 | n | n | n
O=C(Nc1ccc2c(c1)OCO2)c1cc2nc(C3CC3)cc(C(F)(F)F)n2n1 | n | n | n | n | x | n
Nc1sc2c(c1C(=O)c1ccccc1)CCCC2 | n | n | n | n | n | n
N#Cc1ccc(N=c2ssnc2Cl)cc1 | n | n | n | n | n | n
SMILES | IMP-1 inhibitor | UBC9 SUMO inh | VIM-2 inh | HCV NS3 hel inh | HCV core dimer | PHOSPHO1 block
Cc1cc(C)cc(NC2=NCC(=O)N2Cc2ccccc2)c1 | n | n | n | n | n | n
O=C(O)c1ccc(N2CCCS2(=O)=O)cc1 | n | n | n | n | n | n
CC1(C)CC(=O)C(Sc2nnc(-c3ccc(NS(C)(=O)=O)cc3)n2Cc2ccco2)C(=O)C1 | n | n | n | n | n | 96
CCOC(=O)c1[nH]c2ccc(Br)cc2c1NC(=O)CCN1CCN(C(=O)OCC)CC1 | n | n | n | n | n | 65
COC(=O)CC(NC(=O)CN1CCN(c2ccc(F)cc2)CC1)c1cccc(F)c1 (stereo unspecified) | n | n | n | n | n | n
CC(=O)NC12CC3CC(C1)CC(C(=O)N1CCN(S(=O)(=O)c4ccc(C(C)C)cc4)CC1)(C3)C2 | x | x | x | x | n | x
O=C(Nc1ccc(S(=O)(=O)Nc2ncccn2)cc1)c1ccc2ncsc2c1 | n | n | n | n | n | n
Cc1ccc(CC(=O)Nc2cccc(C)n2)cc1 | n | n | n | n | n | n
O=C(CSc1nnc(-c2ccc(S(=O)(=O)N3CCCC3)cc2)n1CC1CCCO1)NC1CC1 (stereo unspecified) | n | n | n | n | n | 84.2
CC1(C)Cc2c(C#N)c(N)sc(=S)c2CS1 | 6.4 | n | n | n | n | 101
O=[N+]([O-])CC(=Nc1ccc(Cl)cc1)N/N=C\c1oc(O)c2ccccc12 | n | n | n | n | 60.6 | n
CCn1nc([N+](=O)[O-])c2c(-c3nc4ccccc4o3)c(N)n(CCCOC)c2c1=O | n | n | n | n | n | 96
COc1ccc(OCc2nnc(SCC(=O)NC3CC3)n2C)cc1 | n | n | n | n | n | 63
Cc1[nH]n(-c2ccccc2)c(=O)c1C(C[N+](=O)[O-])c1ccc(F)cc1 (stereo unspecified) | n | 88.2 | n | n | n | n
CC(C)(C)OC(=O)COc1ccc(/C=N/NC(=O)CN2CCCCC2)cc1 | n | n | n | n | x | n
O=c1c2c3c(sc2nc2n1CCCCC2)C(O)CCC3 (stereo unspecified) | n | n | n | n | n | n
CC1(C)CC(NCCN2CCN(C3=CC(=C(C#N)C#N)CC(C)(C)C3)CC2)=CC(=C(C#N)C#N)C1 | n | n | n | n | n | n
O=C(N/N=C\c1ccc(COc2ccc([N+](=O)[O-])cc2)o1)c1ccc(Cl)cc1 | n | n | n | n | n | n
Cn1c(=O)c(C(=O)Nc2ncccc2O)c(O)c2ccccc21 | n | n | n | n | n | 81.7
CC(=O)NCCNC(=O)c1ccc(CSc2nc3ccccc3s2)cc1 | n | n | n | n | n | n
S=c1[nH]nc(-c2ccco2)n1/N=C/c1ccc(Cl)c(Cl)c1 | n | n | n | n | n | n
CN1C(=O)c2c(sc3c2CCCC3)NC1c1ccccc1O (stereo unspecified) | n | n | n | n | 55.2 | n
O=C(N=Nc1c(O)[nH]c2ccc([N+](=O)[O-])cc12)c1ccccc1[N+](=O)[O-] | n | n | n | n | n | n
COc1ccccc1CNC(=O)N1CCN(c2ccccc2)CC1 | n | n | n | n | n | n
Fc1ccc(-c2cc(C(F)(F)F)nc(-n3cncn3)n2)cc1 | n | n | 9.7 | n | n | n
Cc1cc(C)cc(NC(=O)Cn2ncn3c(cc4ccccc43)c2=O)c1 | n | n | n | n | n | n
CCOC(=O)CN(C(=O)CSc1nnc(CNc2ccc(F)cc2)n1C)c1ccccc1 | n | n | n | n | n | n
COc1ccc(Nc2ccc(OC)cc2)cc1 | n | 55.9 | n | n | n | n
CC(C)n1c(SCC(=O)NC2CC2)nnc1-c1ccco1 | n | n | n | n | n | 66
CCCCn1c(NC(=O)c2ccccc2)c(C#N)c2nc3ccccc3nc21 | n | 98 | n | 40 | x | n
